Measurements reported in ChEMBL document CHEMBL1140039, “Aglycone exploration of C-arylglucoside inhibitors of renal sodium-dependent glucose transporter SGLT2” (Bioorg Med Chem Lett, 2008).

Legend:
[1] = target: T1, Sodium/glucose cotransporter 2 (Homo sapiens, UniProt P31639); assay: Inhibition of human SGLT2 expressed in Xenopus oocyte assessed as [14C]alpha-methyl glucopyranoside uptake
T1 sequence (P31639 whole entry): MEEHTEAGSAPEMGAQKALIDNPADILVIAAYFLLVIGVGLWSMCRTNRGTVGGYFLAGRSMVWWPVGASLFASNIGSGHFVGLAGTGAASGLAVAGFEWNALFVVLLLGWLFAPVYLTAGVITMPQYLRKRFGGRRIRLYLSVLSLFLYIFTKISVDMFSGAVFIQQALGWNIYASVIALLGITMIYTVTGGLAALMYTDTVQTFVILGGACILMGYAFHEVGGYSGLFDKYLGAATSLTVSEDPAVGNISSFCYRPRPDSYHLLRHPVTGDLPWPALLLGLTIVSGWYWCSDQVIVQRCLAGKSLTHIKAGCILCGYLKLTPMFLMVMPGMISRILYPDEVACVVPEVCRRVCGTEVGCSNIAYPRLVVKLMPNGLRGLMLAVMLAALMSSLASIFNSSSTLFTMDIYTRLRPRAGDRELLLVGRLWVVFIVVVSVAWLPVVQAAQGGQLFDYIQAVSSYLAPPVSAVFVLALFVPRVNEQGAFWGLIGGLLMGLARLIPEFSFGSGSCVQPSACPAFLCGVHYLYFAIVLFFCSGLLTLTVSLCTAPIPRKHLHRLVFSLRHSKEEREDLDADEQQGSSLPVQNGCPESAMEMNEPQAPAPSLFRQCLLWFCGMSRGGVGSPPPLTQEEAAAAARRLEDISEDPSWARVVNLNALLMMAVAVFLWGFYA

Homo sapiens = species on record: Homo sapiens; assay: Selectivity for human SGLT2 over human SGLT1 expressed in Xenopus oocyte
Mus musculus = assay: Effect on glucose concentration in Swiss Webster mouse urine at 0.3 mg/kg, iv; type: ADME, organism-based; design: dose 0.3 mg/kg, route intravenous; conditions: in vivo
Procedure, shortened: (§1)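 Fasted male rats or mice were anesthetized with i.p. ketamine:xylazine (.001 mL/g), and the bladder was cannulated via an abdominal incision. Drug was given intravenously. Urine was collected over 60 min in 10-min intervals and assayed for glucose concentration.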

Rattus norvegicus = assay: Effect on glucose concentration in Sprague-Dawley rat urine at 1 mg/kg, iv; type: ADME, organism-based; design: dose 1 mg/kg, route intravenous; conditions: in vivo; procedure, shortened: as §1
Liver microsomes = assay: Metabolic stability in Sprague-Dawley rat liver microsomes at 10 uM

Row | EC50 [1] | Selectivity ratio (Homo sapiens) | urinary glucose (Mus musculus) | urinary glucose (Rattus norvegicus) | Stability (Liver microsomes) | Structure (SMILES)
1 | 50 nM | 4 |  |  |  | Cc1cc(O)c(C(=O)CCc2ccc3occc3c2)c(O[C@@H]2O[C@H](CO)[C@@H](O)[C@H](O)[C@H]2O)c1
2 |  |  | 600 mg/dL | 230 mg/dL | Stable | Cc1ccc(Cc2cccc([C@@H]3O[C@H](CO)[C@@H](O)[C@H](O)[C@H]3O)c2)cc1
